Activity calls are given as the source filed them. The calls are words filed in the database; no cut-off is given here.
Tests used:
[1] = Half life in Wistar rat liver homogenates at 50 uM by HPLC analysis; assay type: ADME, tissue-based
How it was run: (§1)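 Male Wistar rat liver washed in ice-cold saline, homogenized in 50 mM Tris-HCl pH 7.4 (4 mL/g); 2000 × g, 10 min, 4 °C supernatant stored −80 °C. Compound from 10^-2 M DMSO stock incubated at 50 μM final, 37 °C, up to 360 min; HPLC with external-standard peak areas. First-order kinetics from semilogarithmic plots; mean ± SD of three independent experiments.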

Liver [2] = test: Metabolic stability in Wistar rat liver homogenates assessed as increase in guanine formation by HPLC analysis; assay type: ADME, tissue-based; conditions: tissue homogenate
How it was run: (§2)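 Supernatant of male Wistar rat liver homogenate (Tris-HCl 50 mM, pH 7.4; 2000 × g) incubated at 37 °C with 50 μM compound up to 360 min. Guanine measured by RP18 HPLC, water/acetonitrile 99:1 with 0.01 M H3PO4, 0.8 mL/min, external-standard peak areas.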

Platelet = test: Induction of platelets aggregation in human platelet rich plasma at 10^-4 M after 3 mins by light transmission aggregometry analysis; assay type: functional, cell-free
How it was run: (§3)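 PRP from citrated whole blood (9:1) of healthy volunteers taken 2 h after an acetylsalicylic acid tablet; centrifuged 150g, 21 °C, 10 min. Pre-warmed PRP at 37 °C with test agent (10^-4 M) or vehicle; aggregation triggered with 10^-6 M ADP; shape change and aggregation followed 3 min by light transmission aggregometry.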

[3] = Antiplatelet activity against human platelets assessed as inhibition of ADP-induced platelet aggregation at 10^-4 M after 3 mins by light transmission aggregometry analysis; assay type: functional; conditions: 0.05 h; how it was run: as §3
Liver [4] = test: (§4) Metabolic stability in Wistar rat liver homogenates assessed as compound degradation at 50 uM after 6 hrs by HPLC analysis; assay type: ADME, tissue-based; conditions: tissue homogenate, 6 h, 50 µM; how it was run: as §1
Blood = test: (§5) Metabolic stability in human whole blood assessed as compound degradation after 6 hrs by HPLC analysis; assay type: ADME, tissue-based; conditions: blood, 6 h
How it was run: (§6)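 Compound from 10^-2 M DMSO stock incubated at 50 μM final in whole blood from healthy subjects (3 mL) at 37 °C for intervals up to 360 min. Remaining parent quantified by reversed-phase HPLC, peak areas against external standards; semilogarithmic regression for first-order kinetics; mean ± SD of three independent experiments.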

[5] = as §4; assay type: ADME, tissue-based; conditions: Wistar, liver homogenates, read-out: Drug degradation; how it was run: as §1
[6] = as §5; assay type: ADME, tissue-based; conditions: whole blood, read-out: Drug degradation; how it was run: as §6
Liver [7] = test: Drug degradation in Wistar rat liver homogenates assessed as increase in guanine formation by HPLC analysis; assay type: ADME, tissue-based; conditions: tissue homogenate; how it was run: as §2

Structure (SMILES)	Activity (Platelet)	also measured
Nc1nc2c(ncn2[C@@H]2O[C@H](CO)[C@@H](O)[C@H]2O)c(=O)[nH]1 [GUANOSINE]		half-life at 50 µM [1]: 0.00403 h; Stability (Liver [2]): Unstable
CCOP(=O)(CC(=O)OCCOCn1cnc2c(N)ncnc21)OCC	inactive	
CCOP(=O)(O)CC(=O)OCCOCn1cnc2c(N)ncnc21	inactive	inhibition at 100 µM [3]: ≤ 70%; Stability (Liver [4]): Stable; Stability (Blood): Stable
CCOP(=O)(CC(=O)OC[C@H]1O[C@@H](n2cnc3c(=O)[nH]c(N)nc32)[C@H](O)[C@@H]1O)OCC	inactive	inhibition at 100 µM [3]: ≤ 70%; half-life at 50 µM [1]: 2.33 h; metabolised at 6 h, 50 µM [5]: 80%; metabolised at 6 h [6]: 20%; Drug degradation (Liver [7]): Active
Nc1nc2c(ncn2[C@@H]2O[C@H](COC(=O)CP(=O)(O)O)[C@@H](O)[C@H]2O)c(=O)[nH]1	inactive	
CCOP(=O)(CC(=O)OC[C@H](CO)O[C@H](CO)n1cnc2c(N)ncnc21)OCC	inactive	
CCOP(=O)(CC(=O)OC[C@H]1O[C@@H](n2cnc3c(=O)[nH]c(NC(=O)C(C)C)nc32)[C@H](O)[C@@H]1O)OCC	inactive	
Nc1ncnc2c1ncn2[C@@H]1O[C@H](COC(=O)CP(=O)(O)O)[C@@H](O)[C@H]1O [ADENOSINE PHOSPHONOACETIC ACID]	inactive	inhibition at 100 µM [3]: ≤ 70%; Stability (Liver [4]): Stable; Stability (Blood): Stable
O=C(CP(=O)(O)O)NC[C@H]1O[C@@H](n2cnc3c(=O)[nH]cnc32)[C@H](O)[C@@H]1O	inactive	
CCOP(=O)(CC(=O)NC[C@H]1O[C@@H](n2cnc3c(N)ncnc32)[C@H](O)[C@@H]1O)OCC	inactive	
CCOP(=O)(CC(=O)NC[C@H]1O[C@@H](n2cnc3c(=O)[nH]cnc32)[C@H](O)[C@@H]1O)OCC	inactive	
CCOP(=O)(CC(=O)OC[C@H]1O[C@@H](n2c(SC)nc3c(N)ncnc32)[C@H](O)[C@@H]1O)OCC	inactive	
CCOP(=O)(CC(=O)OC[C@H]1O[C@@H](n2cnc3c(=O)[nH]cnc32)[C@H](O)[C@@H]1O)OCC	inactive	
CC(C)C(=O)Nc1nc2c(ncn2[C@@H]2O[C@H](COC(=O)CP(=O)(O)O)[C@@H](O)[C@H]2O)c(=O)[nH]1	inactive	
Nc1ncnc2c1ncn2[C@@H]1O[C@H](CNC(=O)CP(=O)(O)O)[C@@H](O)[C@H]1O	inactive	
CCOP(=O)(CC(=O)OC[C@H]1O[C@@H](n2cnc3c(N)ncnc32)[C@H](O)[C@@H]1O)OCC	inactive	
CCOP(=O)(CC(=O)NC[C@H](CO)O[C@H](CO)n1cnc2c(N)ncnc21)OCC	inactive	

From ChEMBL document CHEMBL2040843, “Synthesis and in vitro stability of nucleoside 5'-phosphonate derivatives” (Eur J Med Chem, 2012)
